Drawing on ChEMBL document CHEMBL3286164, “Anti-proliferative effect of chalcone derivatives through inactivation of NF-κB in human cancer cells” (Bioorg Med Chem, 2014), this text covers IC50 and GI50 for 19 compounds.

Assay [1] is described as follows: Inhibition of NF-kappaB in mouse RAW264.7 cells incubated for 2 hrs prior to LPS challenge measured after 16 hrs by SEAP assay. It is filed as cell-based. In outline:
(§1)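 Reporter cells: RAW 264.7 carrying stably integrated pNF-κB-SEAP-NPT, or THP-1 transfected with pNF-κB-SEAP. Cells were pretreated with compound for 2 h, then stimulated with LPS (1 µg/ml) for 16 h. Culture-medium aliquots were heated at 65 °C for 5 min and incubated with 4-methylumbelliferyl phosphate (500 µM) in the dark for 1 h. Fluorescence was read at ex 360/em 449 nm as RFU. IC50 is the mean of three experiments.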

Another assay relates to ACHN. In words: Antiproliferative activity against human ACHN cells by SRB method. The assay is classed as functional. In outline:
(§2)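 GI50 against human cancer cell lines is the mean of three independent experiments.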
Background: In SRB staining, fixed cells bind dye roughly in proportion to their protein.

Another assay deals with NCI-H23. In words: Antiproliferative activity against human NCI-H23 cells by SRB method. It is filed as functional. In outline:
as §2

Another assay relates to MDA-MB-231. Put plainly: Antiproliferative activity against human MDA-MB-231 cells by SRB method. It is filed as functional. In outline: as §2
Assay [2] in a line: Antiproliferative activity against human HCT15 cells by SRB method. The assay is classed as functional. The conditions noted are these: HCT-15. An outline of the steps:
as §2

The nature of assay [3]: Antiproliferative activity against human NUGC3 cells by SRB method. It is filed as functional. The conditions noted are these: NUGC-3. An outline of the steps:
as §2

The next assay deals with PC-3. Put plainly: Antiproliferative activity against human PC3 cells by SRB method. It is filed as functional. An outline of the steps: as §2
The target of assay [4] is Nuclear factor NF-kappa-B complex (Homo sapiens, UniProt P19838+Q00653+Q04206). Put plainly: Inhibition of NF-kappaB in human THP1 cells incubated for 2 hrs prior to LPS challenge measured after 16 hrs by SEAP assay. It is filed as cell-based, THP-1. An outline of the steps: as §1
Sequence of Nuclear factor NF-kappa-B complex (P19838 1-433 limits assumed): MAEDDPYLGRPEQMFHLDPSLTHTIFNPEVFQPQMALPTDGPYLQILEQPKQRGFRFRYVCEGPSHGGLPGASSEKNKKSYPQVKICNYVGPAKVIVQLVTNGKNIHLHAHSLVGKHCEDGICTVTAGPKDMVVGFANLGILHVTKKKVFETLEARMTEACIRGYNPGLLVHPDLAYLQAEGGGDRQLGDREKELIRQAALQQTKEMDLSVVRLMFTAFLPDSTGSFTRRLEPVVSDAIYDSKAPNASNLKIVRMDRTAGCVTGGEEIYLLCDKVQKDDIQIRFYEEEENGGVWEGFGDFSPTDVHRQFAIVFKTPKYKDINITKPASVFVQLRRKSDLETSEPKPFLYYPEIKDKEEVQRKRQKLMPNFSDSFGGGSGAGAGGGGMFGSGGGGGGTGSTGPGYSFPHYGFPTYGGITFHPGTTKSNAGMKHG
Sequence of Nuclear factor NF-kappa-B complex (Q00653 1-454 limits assumed): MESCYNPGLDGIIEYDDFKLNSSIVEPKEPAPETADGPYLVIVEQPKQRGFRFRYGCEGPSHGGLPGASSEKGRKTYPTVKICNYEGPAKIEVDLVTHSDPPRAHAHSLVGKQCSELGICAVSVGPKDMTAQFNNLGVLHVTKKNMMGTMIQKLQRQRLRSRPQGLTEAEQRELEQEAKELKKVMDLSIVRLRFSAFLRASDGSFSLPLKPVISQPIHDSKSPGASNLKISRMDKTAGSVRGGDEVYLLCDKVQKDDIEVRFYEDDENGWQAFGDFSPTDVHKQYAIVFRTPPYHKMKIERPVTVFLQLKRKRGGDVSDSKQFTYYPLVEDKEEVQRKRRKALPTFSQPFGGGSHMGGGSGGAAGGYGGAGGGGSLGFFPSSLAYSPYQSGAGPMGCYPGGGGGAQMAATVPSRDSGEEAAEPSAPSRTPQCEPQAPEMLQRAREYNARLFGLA
Sequence of Nuclear factor NF-kappa-B complex (Q04206 whole entry): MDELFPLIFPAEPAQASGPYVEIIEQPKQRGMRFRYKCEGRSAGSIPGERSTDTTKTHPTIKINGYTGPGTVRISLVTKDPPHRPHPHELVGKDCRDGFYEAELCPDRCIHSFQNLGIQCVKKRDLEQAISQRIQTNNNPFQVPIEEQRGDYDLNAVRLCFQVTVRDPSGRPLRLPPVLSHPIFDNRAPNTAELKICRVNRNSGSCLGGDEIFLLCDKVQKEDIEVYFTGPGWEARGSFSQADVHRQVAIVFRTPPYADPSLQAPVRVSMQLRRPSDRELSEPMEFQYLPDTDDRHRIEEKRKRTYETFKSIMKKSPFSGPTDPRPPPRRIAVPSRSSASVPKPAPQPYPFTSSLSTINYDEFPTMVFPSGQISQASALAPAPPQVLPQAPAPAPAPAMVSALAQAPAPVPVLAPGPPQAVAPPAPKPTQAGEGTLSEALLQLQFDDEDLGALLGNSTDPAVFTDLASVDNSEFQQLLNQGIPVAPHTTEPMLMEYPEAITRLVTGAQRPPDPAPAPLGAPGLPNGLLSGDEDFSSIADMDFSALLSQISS

SMILES strings stand for the structures.

For orientation: IC50 means the concentration at which inhibition is half-maximal. A higher IC50 goes with weaker potency. For orientation: GI50 means the concentration at which growth is held to half of that of the control. Read a low GI50 as greater sensitivity of the cells.

For the compound `CC(C)CCOc1cccc(O)c1C(=O)/C=C/c1ccc(O)cc1`, the midpoint of inhibition in assay [1], the IC50, lay at 10 µM. For the same compound, the 50% growth inhibitory concentration (GI50) in the assay on ACHN was 11.3 µM; in the assay with NCI-H23, 12.1 µM; in the assay on MDA-MB-231, 10.3 µM; in assay [2], 10.6 µM; in assay [3], 12.4 µM; in the assay on PC-3 it was 11.5 µM.
For `CCCCCCOc1cccc(O)c1C(=O)/C=C/c1ccc(O)cc1`, the GI50 (with ACHN; in the assay on NCI-H23; in the assay with MDA-MB-231; in assay [2]; in assay [3]; with PC-3) was above 30 µM throughout.
In the case of `O=C(/C=C/c1ccc(O)cc1)c1c(O)cccc1OCC1CCCCC1`, the GI50 (in the assay with ACHN; in the assay with NCI-H23; in the assay on MDA-MB-231; in assay [2]; in assay [3]; with PC-3) was above 30 µM in each case.
As to `O=C(/C=C/c1ccc(O)cc1)c1c(O)cccc1OCc1ccccc1`, the GI50 (in the assay with ACHN; in the assay with NCI-H23; in the assay with MDA-MB-231; in assay [2]; in assay [3]; with PC-3) was above 30 µM in each case.
As to `O=C(/C=C/c1ccc(O)cc1)c1c(O)cccc1OCC1CCCC1`, the concentration for 50% growth inhibition (GI50) was 3.51 µM in the assay with ACHN; 3.16 µM with NCI-H23; 3.41 µM in the assay with MDA-MB-231; 3.41 µM in assay [2]; 2.14 µM in assay [3]; 3.04 µM in the assay with PC-3. Besides, in assay [4], the half-maximal inhibitory concentration (IC50) worked out at 13 µM.
In the case of `CC(C)CCCOc1cccc(O)c1C(=O)/C=C/c1ccc(O)cc1`, the 50% growth inhibitory concentration (GI50) in the assay on ACHN amounted to 3.63 µM; with NCI-H23, 11.3 µM; in the assay on MDA-MB-231, 3.48 µM; in assay [2] it was 11.6 µM; in assay [3], 3.52 µM; in the assay on PC-3 it was 3.6 µM. This compound gave an IC50 in assay [4] of 11 µM.
In the case of `CCCCOc1cccc(O)c1C(=O)/C=C/c1ccc(O)cc1`, the 50% growth inhibitory concentration (GI50) (with ACHN; in the assay with NCI-H23; with MDA-MB-231; in assay [2]; in assay [3]; in the assay with PC-3) was above 30 µM throughout. The same compound displayed an IC50 in assay [4] above 30 µM.
`CC(C)(C)CCOc1cccc(O)c1C(=O)/C=C/c1ccc(O)cc1`: the GI50 amounted to 3.14 µM in the assay on ACHN; 3.13 µM in the assay with NCI-H23; 2.38 µM in the assay on MDA-MB-231; 3.43 µM in assay [2]; 3.3 µM in assay [3]; 3.22 µM in the assay with PC-3. Also, the concentration for half-maximal inhibition (IC50) in assay [4] was found to be 3 µM.
With `CC(C)COc1cccc(O)c1C(=O)/C=C/c1ccc(O)cc1`, the GI50 in the assay with ACHN came out at 3.29 µM; in the assay on NCI-H23, 3.22 µM; with MDA-MB-231, 3.52 µM; in assay [2] it was 2.6 µM; in assay [3], 2.98 µM; with PC-3, 2.97 µM. In assay [4], this compound registered a half-maximal inhibitory concentration (IC50) of 8 µM.
`CCC(CC)COc1cccc(O)c1C(=O)/C=C/c1ccc(O)cc1`: the GI50 stood at 3.37 µM in the assay on ACHN; 3.21 µM in the assay on NCI-H23; 3.13 µM in the assay with MDA-MB-231; 3.42 µM in assay [2]; 1.96 µM in assay [3]; 3.39 µM with PC-3. The same compound displayed an IC50 in assay [4] of 12 µM.
Consider `CC(C)=CCOc1cccc(O)c1C(=O)/C=C/c1ccc(O)cc1`, for which the GI50 (in the assay on ACHN; with NCI-H23; in the assay on MDA-MB-231; in assay [2]; in assay [3]; in the assay with PC-3) was above 30 µM throughout. Further, the IC50 in assay [4] was above 30 µM.
For the compound `O=C(/C=C/c1ccc(O)cc1)c1c(O)cccc1OCCC1CCCC1`, the GI50 with ACHN was determined as 3.4 µM; in the assay with NCI-H23 it was 3.37 µM; with MDA-MB-231, 3.34 µM; in assay [2], 3.31 µM; in assay [3], 3.2 µM; in the assay on PC-3, 3.48 µM. In addition, the midpoint of inhibition in assay [4], the IC50, lay at 18 µM.
For `O=C(/C=C/c1ccc(O)cc1)c1c(O)cccc1OCCC1CCCCC1`, the 50% growth inhibitory concentration (GI50) (with ACHN; in the assay with NCI-H23; with MDA-MB-231; in assay [2]; in assay [3]; with PC-3) was above 30 µM each time. The concentration for half-maximal inhibition (IC50) in assay [4] is above 30 µM.
Consider `O=C(/C=C/c1ccc(O)cc1)c1c(O)cccc1OCC12CC3CC(CC(C3)C1)C2`, for which the concentration for 50% growth inhibition (GI50) (in the assay on ACHN; in the assay with NCI-H23; in the assay with MDA-MB-231; in assay [2]; in assay [3]; in the assay on PC-3) was above 30 µM throughout. This compound yielded a half-maximal inhibitory concentration (IC50) in assay [4] above 30 µM.
For `CC(C)(C)CCOc1cccc(O)c1C(=O)/C=C/c1ccc(C(=O)O)cc1`, the GI50 with ACHN was 8.45 µM; in the assay with NCI-H23, 4.77 µM; in the assay on MDA-MB-231, 11.2 µM; in assay [2] it was 2.17 µM; in assay [3], 5.44 µM; in the assay with PC-3 it was 6.5 µM. The same compound came in with a concentration for half-maximal inhibition (IC50) in assay [4] of 2.8 µM.
For `CC(C)(C)CCOc1cccc(O)c1C(=O)/C=C/c1ccc(S(N)(=O)=O)cc1`, the 50% growth inhibitory concentration (GI50) in the assay on ACHN was 3.3 µM; in the assay with NCI-H23 it was 2.95 µM; with MDA-MB-231, 2.11 µM; in assay [2] it was 2.93 µM; in assay [3] it was 1.17 µM; in the assay on PC-3, 3.25 µM. In assay [4], this compound had an IC50 of 1.2 µM.
Regarding `COc1cccc(OCCC(C)(C)C)c1C(=O)/C=C/c1ccc(O)cc1`, the 50% growth inhibitory concentration (GI50) (with ACHN; with NCI-H23; with MDA-MB-231; in assay [2]; in assay [3]; in the assay with PC-3) was above 30 µM throughout. For the same compound, the IC50 in assay [4] is above 30 µM.
As for `CC(C)(C)CCOc1cccc(O)c1C(=O)CCc1ccc(O)cc1`, the GI50 (in the assay on ACHN; in the assay on NCI-H23; in the assay with MDA-MB-231; in assay [2]; in assay [3]; in the assay with PC-3) was above 30 µM each time. Moreover, in assay [4], the IC50 was above 30 µM.
As to `COc1cccc2c1C(=O)c1c(O)c3c(c(O)c1C2=O)C[C@@](O)(C(=O)CO)C[C@@H]3O[C@H]1C[C@H](N)[C@H](O)[C@H](C)O1` [DOXORUBICIN], the GI50 in assay [3] was 1 µM.
